IC50 and inhibition data for two molecules are collected here from ChEMBL document CHEMBL2434964, “Novel 1H-pyrrolo[2,3-b]pyridine derivative nortopsentin analogues: synthesis and antitumor activity in peritoneal mesothelioma experimental models” (J Med Chem, 2013).

For orientation: IC50 means the concentration that inhibits the measured activity by half.

Test [1] can be described thus: Cytotoxicity against human W138 cells assessed as growth inhibition after 72 hrs by MTS assay. The settings on record: WI-38, 72 h. Type of test: cell-based. In a few lines:
(§1)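 Log-phase cells, 4500 per well, plated 24 h, then given 0.1–100 μM compound for 72 h; vehicle (DMSO) controls. MTS read-out at 490 nm as % of DMSO-treated cells. IC50 taken graphically from the dose-response curve. Eight replicates; mean ± SD of at least three independent experiments.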

The species entered for test [2] is Homo sapiens. The test can be described thus: (§2) Cytotoxicity against human cells Meso2 assessed as growth inhibition after 72 hrs by MTS assay. Type of test: functional, cell-based. In a few lines: as §1
Test [3] can be described thus: as §2. The test is classed as functional, cell-based. Particulars: Meso2, 72 h. In a few lines: as §1
Test [4] has as its system STO. The test can be described thus: (§3) Cytotoxicity against human STO cells assessed as growth inhibition after 72 hrs by MTS assay. The test is classed as functional, cell-based. In a few lines: as §1
A general note: Tetrazolium dyes change colour on reduction, which living cells bring about.

Test [5] is described as follows: as §3. Type of test: functional, cell-based. In a few lines: as §1

As for `Cn1cc(-c2nc(-c3cn(C)c4ncccc34)cs2)c2ccccc21`, the IC50 in test [1] worked out at 18.8 µM; in test [3] it was 16.8 µM; in test [5], 0.61 µM. Further, the inhibition result in test [2] and in test [4] was “Dose-dependent effect” each time.
With `Cn1cc(-c2csc(-c3c[nH]c4ccc(F)cc34)n2)c2cccnc21`, the figures for the concentration for half-maximal inhibition (IC50) in test [1], in test [3] and in test [5] were 15.4 µM, 13.3 µM and 0.54 µM, respectively. Besides, the inhibition entry in test [2] and in test [4] was “Dose-dependent effect” each time.
